Measured values published in ChEMBL document CHEMBL3108738, “The chemical and biological potential of C ring modified triterpenoids” (Eur J Med Chem, 2014).
Calls of active or inactive are those of the source. The calls are words filed in the database; no cut-off is given here.

Columns and labels:
A2780 [1] = assay: Induction of apoptosis in human A2780 cells assessed as necrotic cells at 30 uM after 24 hrs by annexin V/propidium iodide staining-based FACS analysis (reference value: 6.37%); assay type: functional
A2780 [2] = assay: Induction of apoptosis in human A2780 cells assessed as vital cells at 30 uM after 24 hrs by annexin V/propidium iodide staining-based FACS analysis (reference value: 82.15%); assay type: functional
A2780 [3] = assay: Induction of apoptosis in human A2780 cells assessed as secondary necrotic cells at 30 uM after 24 hrs by annexin V/propidium iodide staining-based FACS analysis (reference value: 9.71%); assay type: functional
A2780 [4] = assay: Induction of apoptosis in human A2780 cells assessed as necrotic cells at 30 uM after 24 hrs by annexin V/propidium iodide staining-based FACS analysis (reference value: 1.78%); assay type: functional
A2780 [5] = assay: Induction of apoptosis in human A2780 cells at 30 uM after 24 hrs by annexin V/propidium iodide staining-based FACS analysis; assay type: functional
A2780 [6] = assay: Induction of apoptosis in human A2780 cells assessed as DNA ladder formation at 30 uM after 24 hrs by electrophoresis; assay type: functional, cell-based
In short: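 A2780 cells were exposed to 30 µM compound for 24 h. Floating (dead) cells were collected and washed with PBS, and DNA fragmentation was examined by gel laddering alongside an untreated control.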

NIH3T3 = assay: Cytotoxicity against mouse NIH/3T3 cells after 96 hrs by SRB assay; assay type: ADME, cell-based; details: NIH3T3, 96 h
MCF7 = assay: Cytotoxicity against human MCF7 cells after 96 hrs by SRB assay; assay type: functional, cell-based; details: MCF7, 96 h
A549 = assay: Cytotoxicity against human A549 cells after 96 hrs by SRB assay; assay type: functional, cell-based; details: A549, 96 h
HT-29 = assay: Cytotoxicity against human HT-29 cells after 96 hrs by SRB assay; assay type: functional, cell-based; details: HT-29, 96 h
A2780 [7] = assay: Cytotoxicity against human A2780 cells after 96 hrs by SRB assay; assay type: functional, cell-based; details: A2780, 96 h
8505C = assay: cells; assay type: functional, cell-based; details: Homo sapiens, 96 h
[8] = Cytotoxicity against human 518A2 cells after 96 hrs by SRB assay; assay type: functional, cell-based; details: 518A2, 96 h
A2780 [9] = assay: Cell cycle arrest in human A2780 cells at 30 uM by propidium iodide staining-based FACS analysis; assay type: functional
A2780 [10] = assay: Cell cycle arrest in human A2780 cells assessed as accumulation at S phase at 30 uM by propidium iodide staining-based FACS analysis (reference value: 32.439 %); assay type: functional
A2780 [11] = assay: Cell cycle arrest in human A2780 cells assessed as accumulation at G2 phase at 30 uM by propidium iodide staining-based FACS analysis (reference value: 15.721 %); assay type: functional
A2780 [12] = assay: Cell cycle arrest in human A2780 cells assessed as accumulation at G1 phase at 30 uM by propidium iodide staining-based FACS analysis (reference value: 51.839 %); assay type: functional

Row | SMILES | Activity (A2780 [1]) [%] | Activity (A2780 [2]) [%] | Activity (A2780 [3]) [%] | Activity (A2780 [4]) [%] | Activity (A2780 [5]) [%] | Activity (A2780 [6]) | IC50 (NIH3T3) [µM] | IC50 (MCF7) [µM] | IC50 (A549) [µM] | IC50 (HT-29) [µM] | IC50 (A2780 [7]) [µM] | IC50 (8505C) [µM] | IC50 [8] [µM] | Activity (A2780 [9]) | Activity (A2780 [10]) [%] | Activity (A2780 [11]) [%] | Activity (A2780 [12]) [%]
1 | COC(=O)[C@]12CCC(C)(C)C[C@H]1C1=CC(=O)[C@@H]3[C@@]4(C)CC[C@H](O)C(C)(C)[C@@H]4CC[C@@]3(C)[C@]1(C)CC2 | 34.13 | 33.08 | 29.68 | 3.11 | >50 | Active | 24.8 | 21.3 | 15.1 | 18.5 | 6.6 | 13 | 15.6 | – | – | – | –
2 | CC1(C)CC[C@]2(C(=O)OCc3ccccc3)CC[C@]3(C)[C@H](C(=O)C[C@@H]4[C@@]5(C)CC[C@H](O)C(C)(C)[C@@H]5CC[C@]43C)[C@@H]2C1 | 13.82 | 74.47 | 11.08 | 0.62 | – | – | – | – | – | – | – | – | – | – | – | – | –
3 | CC1(C)CC[C@@]23CC[C@]4(C)[C@@](OC2=O)([C@@H]3C1)[C@@H](Cl)C[C@@H]1[C@@]2(C)C[C@@H](O)[C@H](O)C(C)(C)[C@@H]2CC[C@]14C | – | – | – | – | – | – | > 90 | – | 33.1 | 510 | 34.2 | 18 | – | – | – | – | –
4 | CC1(C)CC[C@]2(C(=O)O)CC[C@]3(C)C(=CC[C@@H]4[C@@]5(C)CC[C@H](O)C(C)(C)[C@@H]5CC[C@]43C)[C@@H]2C1 [OLEANOLIC_ACID] | – | – | – | – | – | – | 76.4 | > 60 | 72.3 | 38.8 | 14 | > 60 | > 60 | – | – | – | –
5 | CC1(C)CC[C@]2(C(=O)O)CC[C@]3(C)C(=CC[C@@H]4[C@@]5(C)C[C@@H](O)[C@H](O)C(C)(C)[C@@H]5CC[C@]43C)[C@@H]2C1 [MASLINIC ACID] | – | – | – | – | – | – | 21.4 | 16.6 | – | – | – | – | – | – | – | – | –
6 | CC1(C)CC[C@]2(C(=O)OCc3ccccc3)CC[C@]3(C)C(=CC[C@@H]4[C@@]5(C)CC[C@H](O)C(C)(C)[C@@H]5CC[C@]43C)[C@@H]2C1 | – | – | – | – | – | – | 22.4 | 15.8 | 28 | 28.7 | 23 | 29.1 | 28 | – | – | – | –
7 | CC(=O)O[C@H]1CC[C@]2(C)[C@H]3C[C@H](O)[C@]45OC(=O)[C@@]6(CCC(C)(C)C[C@H]64)CC[C@@]5(C)[C@]3(C)CC[C@H]2C1(C)C | 11.84 | 74.74 | 11.89 | 1.54 | – | – | 85.7 | > 90 | > 90 | > 90 | 63.2 | > 90 | > 90 | inactive | 32.261 | 15.86 | 51.879
8 | COC(=O)[C@]12CCC(C)(C)C[C@H]1[C@H]1C(=O)C[C@@H]3[C@@]4(C)C[C@@H](OC(C)=O)[C@H](OC(C)=O)C(C)(C)[C@@H]4CC[C@@]3(C)[C@]1(C)CC2 | – | – | – | – | – | – | 31.7 | 23.8 | 14.1 | 17.6 | 11.6 | 10.3 | 9.6 | – | – | – | –
9 | CN[C@@H]1C[C@H]2O[C@@](C)([C@@H]1OC)n1c3ccccc3c3c4c(c5c6ccccc6n2c5c31)C(=O)NC4 [STAUROSPORINE] | – | – | – | – | – | – | – | 0.4 | – | – | – | – | – | – | – | – | –
10 | COC(=O)[C@]12CC[C@@H](C)[C@H](C)[C@H]1C1=CC[C@@H]3[C@@]4(C)CC[C@H](O)C(C)(C)[C@@H]4CC[C@@]3(C)[C@]1(C)CC2 [METHYL URSOLATE] | – | – | – | – | – | – | – | 22.2 | 20.2 | 25.4 | 15.3 | 20.6 | 17.7 | – | – | – | –
